# From PubChem
# SR-BI DiI inh – blocks mouse SR-BI lipid uptake from DiI-HDL; Q61009; 320,000 compounds, 0.96% hits; ldlA[mSR-BI] CHO cells, DiI-HDL uptake fluorescence, 3 h; inhibition, % at 12.5 µM;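 active = mean replicate inhibition of at least 70% and a set share of replicates each scoring 70 or more; inconclusive = meets just one of the two criteria; inactive = fails both criteria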
# Target sequence (Q61009 whole entry, looked up): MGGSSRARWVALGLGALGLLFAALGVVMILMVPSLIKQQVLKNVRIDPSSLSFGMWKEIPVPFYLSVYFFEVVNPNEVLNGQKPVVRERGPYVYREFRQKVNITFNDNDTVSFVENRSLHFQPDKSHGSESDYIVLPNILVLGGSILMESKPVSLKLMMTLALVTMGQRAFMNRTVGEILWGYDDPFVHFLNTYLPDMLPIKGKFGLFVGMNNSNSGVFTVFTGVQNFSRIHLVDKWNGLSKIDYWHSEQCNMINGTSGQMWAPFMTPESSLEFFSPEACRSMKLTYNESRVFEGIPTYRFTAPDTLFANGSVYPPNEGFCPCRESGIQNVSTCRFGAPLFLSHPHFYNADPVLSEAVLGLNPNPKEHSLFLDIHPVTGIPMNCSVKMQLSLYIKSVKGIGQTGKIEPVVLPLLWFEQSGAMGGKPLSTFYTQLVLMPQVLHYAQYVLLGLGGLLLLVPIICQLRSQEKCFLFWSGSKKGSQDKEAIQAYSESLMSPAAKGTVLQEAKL
# C2C12 statin – suppressors of simvastatin-induced myotoxicity in C2C12 myotubes | ATP luminescence, 48 h; scaled: DMSO 0, geranylgeraniol control 100 | rescue of ATP level, % at 7.49 µM | 330,000 compounds, 0.78% hits | AID 602340;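 active = mean ATP rescue above about 67%, or every replicate alone reaching that limit, limit read from the data, passing the limit was not always enough; inconclusive = no clear call, values can overlap the other calls; inactive = mean under the limit and some replicate under it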;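 note: myotubes were challenged with 10 µM simvastatin during compound exposure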
# Vif inh – inhibitors of HIV Vif. inhibition, % at 7.49 µM. HEK293T cells, Vif self-association by quenched fluorescence, imaging, 24 h. 340,000 compounds, 0.35% hits; in the data active = inhibition above about 50%, passing the limit was not always enough; inconclusive = no clear call, values can overlap the other calls; inactive = below about 31%
# SR-BI uptake up – activators of SR-BI mediated HDL lipid uptake | CHO ldlA[mSR-BI] cells, DiI-HDL uptake fluorescence, 3 h; 100 = double the neutral-control signal | 320,000 compounds, 0.096% hits | AID 504775 | activation, % at 12.5 µM;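 active = mean replicate activation of at least 60% and every replicate at or above 60%; inconclusive = mean or all-replicate condition met, but not both; inactive = mean below 60% and not all replicates reaching 60%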
#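 Material – SR-BI-overexpressing, LDLR-lacking CHO cells · Medium – BSA-supplemented, HEPES-buffered Ham's F12, pH 7.4 · Doses – single concentration · Times – compound with DiI-HDL co-incubation, 3 h at 37 °C · Measured by – bottom-read fluorescence, 550/595 nm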
# A number is an active result; . = inactive; ? = inconclusive; / = no result shown; + = active, no number. This is a sample that favours compounds with a hit; in the whole collection about 1.7% have one here.
SMILES,SR-BI DiI inh,C2C12 statin,Vif inh,SR-BI uptake up
CN(C)CCCNC(=O)C[C@@H]1CC[C@@H]2[C@@H](COc3ccc(NC(=O)c4ccc5c(c4)OCO5)cc3C(=O)N2C)O1,/,.,/,/
CO[C@@H]1CN(C)C(=O)c2ccc(NC(C)=O)cc2OC[C@H](C)N(Cc2ccc(F)cc2)C[C@@H]1C,/,.,/,/
CCc1ccccc1N(CC)C(=O)c1cn(C)c(=O)c2cc(OC)c(OC)cc12,.,95,.,.
CCN1C(=O)/C(=C/c2ccc(N3CCCC3)cc2)NC1=S,.,.,61,.
COc1ccc(NC(=O)C(CC(C)C)NC(=O)C2CCC(C)CC2)c(OC)c1 (configuration not stated),72.2,.,.,.
C[C@H](CO)N1C[C@H](C)[C@@H](CN(C)Cc2ccc(Cl)c(Cl)c2)Oc2ccc(NC(=O)C3CC3)cc2CC1=O,/,85,/,/
COc1ccc(-n2nc3c(c2NC(=O)c2ccc(S(=O)(=O)N4CCOCC4)cc2)CS(=O)C3)cc1 (configuration not stated),.,/,.,68
CCCCCNC(=O)C1CC=CCC1C(=O)O (configuration not stated),.,124.8,.,.
COc1cc2c(cc1NC(=O)CN(C)Cc1cccc(OC)c1OC)oc1ccccc12,.,/,.,.
CC1(C)OC(c2ccccc2)=C/C(=C/C=N/NC(=O)c2ccncc2)O1,90,/,.,.
O=C(/C=C/c1ccc2c(c1)OCO2)Nc1nc(-c2ccccc2)cs1,.,.,/,.
C=CCCC(=O)Nc1nc(C)c(-c2csc(Nc3cc(Cl)ccc3OC)n2)s1,87,.,.,.
C[C@@H]1CN([C@@H](C)CO)C(=O)c2cc(-c3ccncc3)cnc2O[C@H]1CN(C)C(=O)Cc1cccnc1,/,.,/,/
O=C(Nc1ccccc1Oc1cccnc1)C1CCCN(Cc2ccccc2O)C1 (configuration not stated),.,.,.,.
C=CCn1c2ccccc2c(=O)c2cc(C#Cc3cc(OC)cc(OC)c3)ccc21,87.4,.,.,.
Cc1cc(N/N=C/c2ccc(O)cc2O)nc(-c2ccccc2O)n1,114,/,.,.
CN(C)S(=O)(=O)c1ccc(N2CCCC2)c(C(=O)Nc2nc3ccccc3s2)c1,.,/,.,.
C[C@@H]1CN([C@@H](C)CO)C(=O)c2cc(C3=CCCC3)cnc2O[C@@H]1CN(C)S(C)(=O)=O,/,.,/,/
O=C1OCCC1=COCCCCCOC=C1CCOC1=O,/,.,71,/
COCCNC(=O)C[C@H]1CC[C@H]2[C@@H](COc3ccc(NC(=O)c4cc(C)on4)cc3C(=O)N2C)O1,/,.,/,/
C[C@@H]1CN([C@@H](C)CO)C(=O)Cc2cc(NS(=O)(=O)c3cn(C)cn3)ccc2O[C@H]1CN(C)C(=O)Nc1ccc(F)cc1,/,.,/,/
O=C(C[C@H]1CC[C@H]2[C@@H](COC[C@H](O)CN2CC2CC2)O1)NCC1CC1,/,.,/,/
Cn1ncc(Cl)c1C(=O)Nc1cccnc1,/,101,.,/
O=c1[nH]c(C2CCN(S(=O)(=O)c3ccc4c(c3)OCCO4)CC2)nc2c1nnn2Cc1cccc(F)c1,/,.,.,/
Cc1ccnc(SC2CC(=O)N(c3ccc(F)cc3)C2=O)n1 (configuration not stated),.,.,.,344
SMILES,SR-BI DiI inh,C2C12 statin,Vif inh,SR-BI uptake up
CCC1(CC)C(=O)NC(=O)NC1=Nc1cccc(OC)c1,.,117,.,.
CC(OC(=O)c1c[nH]c2ccccc12)C(=O)N1CCCC1 (configuration not stated),.,.,63.8,.
Cc1cc(C(=O)Nc2cccc3c2O[C@@H](CN(C)Cc2ccc(Cl)c(Cl)c2)[C@@H](C)CN([C@H](C)CO)C3=O)n(C)n1,/,.,/,/
Cc1ccc(-c2cc(C(F)F)n3ncc(C(=O)Nc4c(C)nn(Cc5ccccc5Cl)c4C)c3n2)cc1,.,79.8,.,.
COc1ccc(C)cc1NC(=O)CC1COc2ccccc2O1 (configuration not stated),.,.,.,.
CCn1c(=O)c2cc(C(=O)NCc3cccs3)sc2c2ccccc21,71,.,.,.
CC(C)(C)[S@@](=O)N1Cc2cc(C(=O)NCc3ccccc3F)nc(-c3cccc(-c4ccncc4)c3)c2[C@H]1CCO,/,.,/,/
O=C(NCC[C@H]1CC[C@@H](NC(=O)c2cnccn2)[C@H](CO)O1)Nc1ccc(F)cc1,/,.,/,/
Cc1noc(C)c1S(=O)(=O)N(C)C[C@H]1Oc2ccc(NC(=O)Nc3ccc4c(c3)OCO4)cc2CC(=O)N([C@H](C)CO)C[C@@H]1C,/,.,/,/
C[C@H]1CN([C@@H](C)CO)C(=O)Cc2cc(NC(=O)Nc3ccc4c(c3)OCO4)ccc2O[C@H]1CN(C)Cc1ccc(Cl)c(Cl)c1,/,.,/,/
C[C@@H]1CN([C@H](C)CO)C(=O)c2cc(-c3ccncc3)cnc2O[C@H]1CN(C)C(=O)Nc1ccc2c(c1)OCO2,/,.,/,/
O=C(OCC(=O)N1CCOCC1)c1ccccc1OCc1ccc(Cl)cc1,.,.,.,.
C/C(=N\NC(=O)c1c(Cl)cnn1C)c1cccc(NC(=O)c2ccc(C)cc2)c1,85,.,.,.
CC(Sc1nc(-c2ccccc2)cc(C(F)(F)F)n1)C(=O)NCCN1CCOCC1 (configuration not stated),73.4,.,.,.
Cc1cc(Oc2ccccc2)nc(-c2ccccc2O)n1,.,104.2,.,.
Cc1cccn2c(=O)c(C=O)c(N3CCCCCC3)nc12,.,101,.,.
Cc1ccccc1NS(=O)(=O)c1ccc(C(=O)NNC(=O)c2ccccc2O)cc1,84,.,.,.
Cc1noc(C)c1NC(=O)Nc1ccc2c(c1)C(=O)N([C@@H](C)CO)C[C@@H](C)[C@@H](CN(C)C(=O)CCCN(C)C)OCCCC[C@H](C)O2,/,.,/,/
COc1ccccc1OCC(=O)Nc1nc(-c2ccc(S(=O)(=O)N3CCOCC3)cc2)cs1,73.0,/,.,.
C[C@@H]1CN([C@H](C)CO)C(=O)c2cccc(N(C)C)c2O[C@H]1CN(C)S(=O)(=O)c1cccs1,/,.,/,/
CCOC(=O)CC(=O)CSc1ncnc2c1oc1ccccc12,.,.,56.5,.
C/C(=N\OC(=O)NC(C)C)c1sc(-c2ccc(Cl)cc2)nc1C,.,71,.,.
CC1=NOC(=O)/C1=C\c1ccc(-c2ccc(Cl)cc2Cl)o1,128.9,.,/,.
COCCCNC(=O)c1cc(Nc2ccc(OC)cc2OC)nc2ccccc12,.,.,.,.
Cc1ccc(S(=O)(=O)Nc2ccccc2N=Cc2c(F)c(F)c(F)c(F)c2F)cc1,92,/,.,.
SMILES,SR-BI DiI inh,C2C12 statin,Vif inh,SR-BI uptake up
C/C=C/c1ccc2c(c1)O[C@H](CN(C)C(=O)C1CCOCC1)[C@H](C)CN([C@H](C)CO)S2(=O)=O,/,.,/,/
CCOc1cc(C(=O)Nc2cc(C(=O)OC)ccc2C)ccc1OCC(=O)N1CCOCC1,72.6,.,.,.
CCN(CC)CCNC(=O)c1cc2c(-c3ccc(Cl)cc3)nn(C)c2s1,.,.,.,.
O=C(O)c1ccccc1SCC(=O)N1CCOCC1,.,/,.,.
O=C(N/N=C\c1c(O)ccc2ccccc12)c1ccc(O)cc1,94,.,.,.
CC(=O)N1[C@@H]2c3ccc(-c4ccccc4)c(=O)n3C[C@H]1[C@H](CO)[C@H]2C(=O)N1CCCCC1,/,.,/,/
